The values that follow come from ChEMBL document CHEMBL5338825, “Structure-Based Discovery of Inhibitors of the SARS-CoV-2 Nsp14 N7-Methyltransferase” (J Med Chem, 2023).

Each structure is given as a SMILES string. Active and inactive are the calls of the source. The rule behind the calls is not given here. Bounds are passed on as bounds.

The target in data set [1] is Histone-lysine N-methyltransferase EHMT1 (Homo sapiens, UniProt Q9H9B1). Briefly: Inhibition of human GLP using biotin-tagged Histone H3 and 3H-SAM as substrate incubated for 1 hrs by TopCount scintillation proximity assay. The method in brief:
(§1)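 Radiometric concentration–response for IC50, run on panel methyltransferases showing more than 50% inhibition at a 10 μM screen. Triplicate.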

Data set [2] in a line: Aggregation property of the compound in KPi buffer at pH 7.0 assessed as formation of colloid-like particles at 3.8 uM by dynamic light scattering analysis. The note with it: pH 7, 3.8 µM. In kind it is physicochemical. The method in brief:
(§2)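 Compounds diluted as 8-point half-log series in filtered 50 mM KPi, pH 7.0, with 1% v/v DMSO final. Particles detected by dynamic light scattering, triplicate at each concentration. CAC taken as the intersection of separate nonlinear fits to aggregating (>10^6 scattering intensity) and non-aggregating data.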

Data set [3] addresses Replicase polyprotein 1ab (Severe acute respiratory syndrome coronavirus 2) (UniProt P0DTD1). Put plainly: Reversible covalent inhibition of N-terminal 6His/SUMO-tagged SARS-CoV-2 NSP14 expressed in Escherichia coli Rosetta 2 (DE3) PlysS cells using 5'GpppACCCCCCCCC-Biotin 3' and 3H-SAM as substrates at 10 fold IC50 concentration incubated for 60 mins by rapid dilution method. Put shortly:
(§3)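 Jump dilution: Nsp14 at 100-fold its assay concentration (assay level 1.5 nM) preincubated with compound for 1 h at room temperature. Then diluted 100-fold into assay buffer containing RNA substrate and SAM, and recovery of methyltransferase activity monitored.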

Data set [4] shares this target. Put plainly: Inhibition of N-terminal 6His/SUMO-tagged SARS-CoV-2 NSP14 expressed in Escherichia coli Rosetta 2 (DE3) PlysS cells using 5'GpppACCCCCCCCC-Biotin 3' and 3H-SAM as substrates at 100 uM incubated for 30 mins by TopCount scintillation proximity assay relative to control.
Data set [5] concerns the target Replicase polyprotein 1ab (Severe acute respiratory syndrome coronavirus 2, UniProt P0DTD1). Put plainly: Inhibition of N-terminal 6His/SUMO-tagged SARS-CoV-2 NSP14 expressed in Escherichia coli Rosetta 2 (DE3) PlysS cells using 5'GpppACCCCCCCCC-Biotin 3' and 3H-SAM as substrates incubated for 30 mins by TopCount scintillation proximity assay.
The target of data set [6] is Replicase polyprotein 1ab (Severe acute respiratory syndrome coronavirus 2) (UniProt P0DTD1). Put plainly: Reversible binding affinity to Cys387 of N-terminal 6His/SUMO-tagged SARS-CoV-2 NSP14 expressed in Escherichia coli Rosetta 2 (DE3) PlysS cells using 5'GpppACCCCCCCCC-Biotin 3' and 3H-SAM as substrates incubated for 2 hrs by mass spectrometry analysis. The method in brief:
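Nsp14 incubated with 20-fold molar excess of compound for 2 h at 20 °C, then taken into 0.1% formic acid. Separated by HPLC on a 5–95% acetonitrile/water gradient and analysed by ESI time-of-flight MS for protein mass shift.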

Data set [7] has as its system Bacteria. Briefly: Inhibition of beta-lactamase AmpC (unknown origin) at 3.8 uM pre-incubated with compound for 5 mins followed by substrate addition and measured after 1.5 mins by absorbance based plate reader analysis. Conditions: time 6.5 min. Put shortly: (§4)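 AmpC at 2 nM preincubated 5 min with compound at room temperature in 50 mM KPi, pH 7.0, with 1% v/v DMSO. Started with 50 μM CENTA (read at 405 nm) or 50 μM nitrocefin (read at 490 nm), monitored 1 min 30 s. Initial rate taken as % of DMSO control. Top concentration in triplicate; eight-point half-log curves in triplicate where inhibition exceeded 40%.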

Data set [8] concerns Bacteria. Put plainly: Inhibition of beta-lactamase AmpC (unknown origin) at 3.8 uM pre-incubated with compound for 5 mins followed by substrate addition and measured after 1.5 mins in the presence of 0.01% Triton-X 100 by absorbance based plate reader analysis. The method in brief: (§5)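 AmpC detergent-reversal assay: 50 mM KPi, pH 7.0, with 1% v/v DMSO and 0.01% v/v Triton X-100. Enzyme at 2 nM preincubated 5 min with compound, then 50 μM CENTA (405 nm) or nitrocefin (490 nm) added. Absorbance followed for 1 min 30 s and rate normalised to DMSO. Eight-point half-log curves in triplicate.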

The species entered for data set [9] is Homo sapiens. Briefly: Inhibition of MDH (unknown origin) using oxaloacetic acid as substrate at 3.8 uM preincubated with compound for 5 mins followed by substrate addition and measured after 1.5 min in the presence of NADH by absorbance based plate reader analysis. Conditions: time 6.5 min. Put shortly: (§6)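 MDH assay at room temperature in 50 mM KPi, pH 7.0, with 1% v/v DMSO final. Compound preincubated 5 min with 2 nM enzyme. Reaction started with 200 μM NADH plus 200 μM oxaloacetic acid, and absorbance followed at 340 nm for 1 min 30 s. Initial rate divided by the DMSO control rate. Single top concentration in triplicate; eight-point half-log curves in triplicate where inhibition exceeded 40%.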

For data set [10], the species on record is Homo sapiens. Briefly: Inhibition of MDH (unknown origin) using oxaloacetic acid as substrate at 3.8 uM preincubated with compound for 5 mins followed by substrate addition and measured after 1.5 min in the presence of NADH and 0.01% Triton-X 100 by absorbance based plate reader analysis. The note with it: time 6.5 min. The method in brief:
(§7)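 Detergent-reversal MDH assay: 50 mM KPi, pH 7.0, with 1% v/v DMSO and 0.01% v/v Triton X-100. Enzyme at 2 nM preincubated 5 min with compound, then started with 200 μM NADH plus 200 μM oxaloacetate. A340 read for 1 min 30 s, rate normalised to DMSO control. Eight-point half-log curves in triplicate.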

The target in data set [11] is Histone-lysine N-methyltransferase EHMT2 (Homo sapiens, UniProt Q96KQ7). Put plainly: Inhibition of human G9a using biotin-tagged Histone H3 and 3H-SAM as substrate incubated for 1 hrs by TopCount scintillation proximity assay. The method in brief:
as §1

Data set [12] deals with T1, Protein arginine N-methyltransferase 3 (Homo sapiens, UniProt O60678). Put plainly: Inhibition of human PRMT3 using biotin-tagged Histone H4 and 3H-SAM as substrate incubated for 1 hrs by TopCount scintillation proximity assay. Put shortly:
as §1

In data set [13] the target is Replicase polyprotein 1ab (Severe acute respiratory syndrome coronavirus 2) (UniProt P0DTD1). Put plainly: Non-covalent inhibition of N-terminal 6His/SUMO-tagged SARS-CoV-2 NSP14 expressed in Escherichia coli Rosetta 2 (DE3) PlysS cells using 5'GpppACCCCCCCCC-Biotin 3' and 3H-SAM as substrates at 10 fold IC50 concentration incubated for 60 mins by rapid dilution method. The method in brief:
as §3

Data set [14] addresses T2, Histone-lysine N-methyltransferase 2A (Homo sapiens, UniProt Q03164). Put plainly: Inhibition of human MLL1 using biotin-tagged Histone H3 and 3H-SAM as substrate at 6 uM incubated for 1 hrs by TopCount scintillation proximity assay relative to control.
Data set [15] concerns the target T3, Histone-lysine N-methyltransferase, H3 lysine-79 specific (Homo sapiens, UniProt Q8TEK3). Put plainly: Inhibition of human DOT1L using chicken nucleosome and 3H-SAM as substrate incubated for 1 hrs by TopCount scintillation proximity assay. The method in brief:
as §1

In data set [16] the target is Protein arginine N-methyltransferase 9 (Homo sapiens, UniProt Q6P2P2). Briefly: Inhibition of human PRMT9 using biotin-tagged SAP145 and 3H-SAM as substrate incubated for 1 hrs by TopCount scintillation proximity assay. The method in brief:
as §1

Data set [17] concerns the target Replicase polyprotein 1ab (Severe acute respiratory syndrome coronavirus 2) (UniProt P0DTD1). Briefly: Competitive inhibition of N-terminal 6His/SUMO-tagged SARS-CoV-2 NSP14 expressed in Escherichia coli Rosetta 2 (DE3) PlysS cells using 5'GpppACCCCCCCCC-Biotin 3' and 3H-SAM as substrates at increasing concentration incubated for 30 mins by TopCount scintillation proximity assay. Put shortly:
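Competition pattern read from IC50 shifts. […] Separately, SAM fixed at 1.25 μM (5× Km) with RNA varied up to 0.5 μM (10× Km). A linear rise of IC50 with substrate concentration was taken as competitive inhibition.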

In data set [18] the target is T4, Protein arginine N-methyltransferase 1 (Homo sapiens, UniProt Q99873). Put plainly: Inhibition of human PRMT1 using biotin-tagged Histone H4 and 3H-SAM as substrate incubated for 1 hrs by TopCount scintillation proximity assay. Put shortly:
as §1

Data set [19] addresses RNA 5'-monophosphate methyltransferase (Homo sapiens) (UniProt Q7Z5W3). Put plainly: Inhibition of human BCDIN3D using biotin-tagged microRNA-145 and 3H-SAM as substrate at 6 uM incubated for 1 hrs by TopCount scintillation proximity assay relative to control.
Data set [20] addresses Histone-lysine N-methyltransferase SMYD3 (Homo sapiens, UniProt Q9H7B4). Briefly: Inhibition of human SMYD3 using biotin-tagged MAP3K2 and 3H-SAM as substrate incubated for 1 hrs by TopCount scintillation proximity assay. The method in brief: (§8)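 Radiometric human methyltransferase assay. Enzymes showing >50% inhibition at a 10 μM single-point screen went on to concentration–response in triplicate to derive IC50.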

The target in data set [21] is T1, Protein arginine N-methyltransferase 3. Briefly: Inhibition of human PRMT3 using biotin-tagged Histone H4 and 3H-SAM as substrate at 6 uM incubated for 1 hrs by TopCount scintillation proximity assay relative to control.
Data set [22] has as its target Histone-lysine N-methyltransferase EHMT1 (Homo sapiens) (UniProt Q9H9B1). Put plainly: Inhibition of human GLP using biotin-tagged Histone H3 and 3H-SAM as substrate at 6 uM incubated for 1 hrs by TopCount scintillation proximity assay relative to control.
The target in data set [23] is Histone-lysine N-methyltransferase SUV39H1 (Homo sapiens, UniProt O43463). Briefly: Inhibition of human SUV39H1 using Biotin-tagged histone H3 and 3H-SAM as substrate incubated for 1 hrs by TopCount scintillation proximity assay. The method in brief: as §8
In data set [24] the target is RNA 5'-monophosphate methyltransferase (Homo sapiens, UniProt Q7Z5W3). Briefly: Inhibition of human BCDIN3D using biotin-tagged microRNA-145 and 3H-SAM as substrate incubated for 1 hrs by TopCount scintillation proximity assay. Put shortly:
as §1

The target in data set [25] is T3, Histone-lysine N-methyltransferase, H3 lysine-79 specific. Put plainly: Inhibition of human DOT1L using chicken nucleosome and 3H-SAM as substrate at 6 uM incubated for 1 hrs by TopCount scintillation proximity assay relative to control.
In data set [26] the test system is Bacteria. Briefly: Inhibition of beta-lactamase AmpC (unknown origin) pre-incubated with compound for 5 mins followed by substrate addition and measured after 1.5 mins in the presence of 0.01% Triton-X 100 by absorbance based plate reader analysis. The note with it: time 6.5 min. Put shortly:
as §5

For data set [27], the species on record is Homo sapiens. Put plainly: Inhibition of MDH (unknown origin) using oxaloacetic acid as substrate preincubated with compound for 5 mins followed by substrate addition and measured after 1.5 min in the presence of NADH and 0.01% Triton-X 100 by absorbance based plate reader analysis. The note with it: time 6.5 min. Put shortly:
as §7

The target of data set [28] is T4, Protein arginine N-methyltransferase 1. Briefly: Inhibition of human PRMT1 using biotin-tagged Histone H4 and 3H-SAM as substrate at 6 uM incubated for 1 hrs by TopCount scintillation proximity assay relative to control.
Data set [29] in a line: Aggregation property of the compound in KPi buffer at pH 7.0 assessed as formation of colloid-like particles by dynamic light scattering analysis. In kind it is physicochemical. Put shortly: as §2
The species entered for data set [30] is Homo sapiens. Put plainly: Inhibition of MDH (unknown origin) using oxaloacetic acid as substrate preincubated with compound for 5 mins followed by substrate addition and measured after 1.5 min in the presence of NADH by absorbance based plate reader analysis. Conditions: time 6.5 min. The method in brief:
as §6

In data set [31] the test system is Bacteria. Briefly: Inhibition of beta-lactamase AmpC (unknown origin) pre-incubated with compound for 5 mins followed by substrate addition and measured after 1.5 mins by absorbance based plate reader analysis. Conditions: time 6.5 min. Put shortly: as §4
For data set [32], the target named is Protein arginine N-methyltransferase 9 (Homo sapiens) (UniProt Q6P2P2). Put plainly: Inhibition of human PRMT9 using biotin-tagged SAP145 and 3H-SAM as substrate at 6 uM incubated for 1 hrs by TopCount scintillation proximity assay relative to control.
Data set [33] deals with Histone-lysine N-methyltransferase SUV39H1 (Homo sapiens) (UniProt O43463). Briefly: Inhibition of human SUV39H1 using Biotin-tagged histone H3 and 3H-SAM as substrate at 6 uM incubated for 1 hrs by TopCount scintillation proximity assay relative to control.
The target in data set [34] is T2, Histone-lysine N-methyltransferase 2A. Briefly: Inhibition of human MLL1 using biotin-tagged Histone H3 and 3H-SAM as substrate incubated for 1 hrs by TopCount scintillation proximity assay. Put shortly:
as §1

Data set [35] has as its target Histone-lysine N-methyltransferase SMYD3 (Homo sapiens) (UniProt Q9H7B4). Briefly: Inhibition of human SMYD3 using biotin-tagged MAP3K2 and 3H-SAM as substrate at 6 uM incubated for 1 hrs by TopCount scintillation proximity assay relative to control.

T2 sequence (Q03164 1-2718 limits assumed): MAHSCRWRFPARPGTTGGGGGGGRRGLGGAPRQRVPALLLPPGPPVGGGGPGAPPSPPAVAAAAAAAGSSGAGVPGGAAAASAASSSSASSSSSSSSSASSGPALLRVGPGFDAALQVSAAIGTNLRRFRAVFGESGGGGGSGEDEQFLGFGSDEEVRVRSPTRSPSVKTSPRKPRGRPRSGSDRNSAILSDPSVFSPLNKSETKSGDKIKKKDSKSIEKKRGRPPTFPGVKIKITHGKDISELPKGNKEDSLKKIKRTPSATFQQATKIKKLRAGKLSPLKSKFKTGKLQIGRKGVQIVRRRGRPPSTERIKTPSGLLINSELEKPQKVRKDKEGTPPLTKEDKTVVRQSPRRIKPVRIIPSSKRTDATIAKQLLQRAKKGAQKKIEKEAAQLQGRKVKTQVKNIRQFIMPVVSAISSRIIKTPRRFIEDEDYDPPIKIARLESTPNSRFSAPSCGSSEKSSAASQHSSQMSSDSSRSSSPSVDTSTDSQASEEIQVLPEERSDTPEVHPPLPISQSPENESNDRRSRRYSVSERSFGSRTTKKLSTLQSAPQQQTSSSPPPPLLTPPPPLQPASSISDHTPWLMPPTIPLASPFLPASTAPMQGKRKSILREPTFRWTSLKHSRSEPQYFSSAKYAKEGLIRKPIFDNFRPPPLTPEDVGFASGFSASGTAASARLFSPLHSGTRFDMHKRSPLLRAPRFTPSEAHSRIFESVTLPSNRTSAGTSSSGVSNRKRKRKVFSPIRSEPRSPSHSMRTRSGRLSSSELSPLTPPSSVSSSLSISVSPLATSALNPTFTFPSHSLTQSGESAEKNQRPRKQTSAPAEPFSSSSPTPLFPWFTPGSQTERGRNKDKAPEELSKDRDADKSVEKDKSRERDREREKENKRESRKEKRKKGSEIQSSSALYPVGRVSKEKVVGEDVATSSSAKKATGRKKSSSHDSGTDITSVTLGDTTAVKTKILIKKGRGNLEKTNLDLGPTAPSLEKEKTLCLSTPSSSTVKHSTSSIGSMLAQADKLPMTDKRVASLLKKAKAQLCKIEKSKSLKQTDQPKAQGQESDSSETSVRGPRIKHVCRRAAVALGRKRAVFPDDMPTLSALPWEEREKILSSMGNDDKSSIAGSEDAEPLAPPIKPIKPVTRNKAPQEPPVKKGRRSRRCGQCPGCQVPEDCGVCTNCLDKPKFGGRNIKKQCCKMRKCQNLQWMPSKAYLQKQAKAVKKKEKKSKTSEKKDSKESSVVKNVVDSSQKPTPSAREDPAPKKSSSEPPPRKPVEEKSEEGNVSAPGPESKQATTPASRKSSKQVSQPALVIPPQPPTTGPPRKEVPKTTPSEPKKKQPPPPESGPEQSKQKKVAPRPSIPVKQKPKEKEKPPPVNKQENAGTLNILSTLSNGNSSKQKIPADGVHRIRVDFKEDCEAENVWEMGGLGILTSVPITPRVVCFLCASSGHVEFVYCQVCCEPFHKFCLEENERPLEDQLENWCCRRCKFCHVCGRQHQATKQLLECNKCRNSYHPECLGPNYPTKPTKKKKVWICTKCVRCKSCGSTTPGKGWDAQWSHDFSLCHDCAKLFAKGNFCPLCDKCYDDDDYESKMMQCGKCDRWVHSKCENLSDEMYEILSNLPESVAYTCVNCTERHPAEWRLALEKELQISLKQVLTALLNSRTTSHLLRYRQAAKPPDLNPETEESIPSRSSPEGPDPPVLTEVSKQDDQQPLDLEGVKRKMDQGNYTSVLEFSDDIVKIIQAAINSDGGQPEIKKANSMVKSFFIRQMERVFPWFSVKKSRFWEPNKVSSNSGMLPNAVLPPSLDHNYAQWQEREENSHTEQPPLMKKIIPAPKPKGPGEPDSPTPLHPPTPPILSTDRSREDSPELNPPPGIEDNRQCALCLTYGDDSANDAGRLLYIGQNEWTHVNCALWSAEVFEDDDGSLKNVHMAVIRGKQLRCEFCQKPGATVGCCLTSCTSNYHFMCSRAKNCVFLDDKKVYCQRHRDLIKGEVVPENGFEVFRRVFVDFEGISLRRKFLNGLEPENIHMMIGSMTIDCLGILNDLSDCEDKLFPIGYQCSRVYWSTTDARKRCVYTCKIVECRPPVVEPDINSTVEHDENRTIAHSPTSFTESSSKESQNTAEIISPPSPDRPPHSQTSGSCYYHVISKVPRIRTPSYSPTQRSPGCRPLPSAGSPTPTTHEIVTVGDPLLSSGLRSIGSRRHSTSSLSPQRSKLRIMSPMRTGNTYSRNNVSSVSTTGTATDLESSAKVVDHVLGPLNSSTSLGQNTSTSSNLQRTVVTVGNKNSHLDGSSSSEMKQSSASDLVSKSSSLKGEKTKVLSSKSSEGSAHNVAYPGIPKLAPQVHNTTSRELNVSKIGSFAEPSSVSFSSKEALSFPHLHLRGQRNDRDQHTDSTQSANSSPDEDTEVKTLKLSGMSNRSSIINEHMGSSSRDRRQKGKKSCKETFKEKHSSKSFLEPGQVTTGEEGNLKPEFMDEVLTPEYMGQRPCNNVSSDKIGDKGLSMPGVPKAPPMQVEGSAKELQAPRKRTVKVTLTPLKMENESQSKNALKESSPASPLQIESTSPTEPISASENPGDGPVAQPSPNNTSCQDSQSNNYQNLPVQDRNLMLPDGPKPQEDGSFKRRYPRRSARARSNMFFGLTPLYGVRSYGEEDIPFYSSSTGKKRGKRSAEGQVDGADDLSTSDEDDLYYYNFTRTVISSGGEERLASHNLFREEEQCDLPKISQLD
T2 sequence (Q03164 2719-3969 limits assumed): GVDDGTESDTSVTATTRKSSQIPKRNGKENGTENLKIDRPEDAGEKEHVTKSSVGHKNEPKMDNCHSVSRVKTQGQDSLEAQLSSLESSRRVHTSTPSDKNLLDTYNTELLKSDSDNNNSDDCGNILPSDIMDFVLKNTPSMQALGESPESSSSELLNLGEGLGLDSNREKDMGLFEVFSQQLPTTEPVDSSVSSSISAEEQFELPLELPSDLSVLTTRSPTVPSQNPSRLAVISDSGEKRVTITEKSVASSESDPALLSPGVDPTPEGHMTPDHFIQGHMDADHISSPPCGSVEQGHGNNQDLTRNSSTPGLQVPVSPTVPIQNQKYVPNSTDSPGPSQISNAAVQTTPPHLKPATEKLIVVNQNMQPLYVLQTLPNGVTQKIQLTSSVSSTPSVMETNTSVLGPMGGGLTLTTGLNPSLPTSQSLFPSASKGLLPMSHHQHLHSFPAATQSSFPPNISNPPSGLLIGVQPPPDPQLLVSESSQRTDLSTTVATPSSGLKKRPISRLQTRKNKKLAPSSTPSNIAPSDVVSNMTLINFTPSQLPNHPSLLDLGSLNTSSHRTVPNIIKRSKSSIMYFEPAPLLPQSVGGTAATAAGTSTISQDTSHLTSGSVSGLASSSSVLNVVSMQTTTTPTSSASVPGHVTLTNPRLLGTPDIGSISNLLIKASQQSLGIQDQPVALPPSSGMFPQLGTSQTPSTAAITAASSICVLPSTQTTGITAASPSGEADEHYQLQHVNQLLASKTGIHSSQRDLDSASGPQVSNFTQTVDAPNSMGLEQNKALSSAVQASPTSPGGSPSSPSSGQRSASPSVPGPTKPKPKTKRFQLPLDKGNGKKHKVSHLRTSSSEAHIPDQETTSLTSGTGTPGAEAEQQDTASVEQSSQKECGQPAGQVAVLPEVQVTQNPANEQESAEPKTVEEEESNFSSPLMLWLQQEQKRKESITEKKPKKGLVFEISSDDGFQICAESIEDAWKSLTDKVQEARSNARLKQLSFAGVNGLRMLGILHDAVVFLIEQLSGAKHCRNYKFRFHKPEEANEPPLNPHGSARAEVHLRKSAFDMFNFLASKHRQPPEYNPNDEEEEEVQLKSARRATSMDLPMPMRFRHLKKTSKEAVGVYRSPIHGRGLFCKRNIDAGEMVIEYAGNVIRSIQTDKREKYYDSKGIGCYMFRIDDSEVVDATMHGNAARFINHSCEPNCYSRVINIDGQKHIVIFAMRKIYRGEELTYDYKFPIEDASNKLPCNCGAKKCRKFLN
RNA 5'-monophosphate methyltransferase, sequence (Q7Z5W3 whole entry): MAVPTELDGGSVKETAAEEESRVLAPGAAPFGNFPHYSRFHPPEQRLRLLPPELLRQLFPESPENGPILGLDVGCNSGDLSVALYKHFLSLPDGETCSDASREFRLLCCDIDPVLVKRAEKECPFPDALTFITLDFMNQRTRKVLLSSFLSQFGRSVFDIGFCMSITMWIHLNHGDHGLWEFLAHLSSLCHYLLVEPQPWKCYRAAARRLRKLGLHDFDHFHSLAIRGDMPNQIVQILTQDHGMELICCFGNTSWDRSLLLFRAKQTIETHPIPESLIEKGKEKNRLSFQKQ
RNA 5'-monophosphate methyltransferase (Homo sapiens), sequence (Q7Z5W3 whole entry): as above
Protein arginine N-methyltransferase 9, sequence (Q6P2P2 whole entry): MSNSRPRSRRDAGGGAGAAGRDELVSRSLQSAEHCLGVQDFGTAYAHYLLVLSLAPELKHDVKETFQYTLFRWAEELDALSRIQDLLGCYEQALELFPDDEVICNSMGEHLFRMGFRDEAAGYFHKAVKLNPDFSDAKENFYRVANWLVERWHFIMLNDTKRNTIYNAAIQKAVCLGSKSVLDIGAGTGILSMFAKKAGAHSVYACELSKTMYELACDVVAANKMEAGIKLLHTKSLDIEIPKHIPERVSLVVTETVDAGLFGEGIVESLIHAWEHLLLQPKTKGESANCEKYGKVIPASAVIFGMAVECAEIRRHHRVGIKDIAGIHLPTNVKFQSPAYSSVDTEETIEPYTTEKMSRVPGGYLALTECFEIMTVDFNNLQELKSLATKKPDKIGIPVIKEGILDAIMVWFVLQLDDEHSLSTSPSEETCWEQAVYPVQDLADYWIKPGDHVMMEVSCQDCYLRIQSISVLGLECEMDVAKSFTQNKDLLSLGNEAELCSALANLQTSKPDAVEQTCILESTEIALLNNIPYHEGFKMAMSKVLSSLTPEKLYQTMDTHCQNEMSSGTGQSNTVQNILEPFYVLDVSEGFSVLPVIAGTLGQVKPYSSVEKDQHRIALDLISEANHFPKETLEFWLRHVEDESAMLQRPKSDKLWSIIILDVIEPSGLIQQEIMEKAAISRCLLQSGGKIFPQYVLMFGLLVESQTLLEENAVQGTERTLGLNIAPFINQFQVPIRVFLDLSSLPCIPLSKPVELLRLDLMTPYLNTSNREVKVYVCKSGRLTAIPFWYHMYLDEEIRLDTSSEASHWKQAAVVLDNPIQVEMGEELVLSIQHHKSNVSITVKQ

`N#Cc1ccc(NC(=O)c2cc(C=O)n3c2CCCC3)c2cc(O)ccc12`: the IC50 in data set [1] came out at 14 µM; in data set [5], 8 µM; in data set [11] it was 30 µM. For the same molecule, in [2], the outcome was Active. For the same molecule, the inhibition result in [3], in [7] and in data set [9] was “Active” each time. Further, the inhibition in data set [4] was greater than 50%. The result in [6] was Active. Also, the inhibition result in data set [8] and in data set [10] was “inactive” throughout.
In the case of `O=C(COC(=O)c1cc(-c2ccoc2)n[nH]1)Nc1ccc(Br)cc1`, the IC50 in data set [12] was determined as 11 µM; in data set [1], 26 µM; in data set [15] it was 7 µM; in data set [16], 11 µM; in data set [18], 15 µM; in data set [20], 8 µM. In addition, the IC50 in data set [23] is 4 µM; in data set [5], 2.2 µM; in data set [24] it was 11 µM; in data set [34] it was 16 µM. Also, the inhibition result in data set [13], in data set [17] and in data set [30] was “Active” throughout. The inhibition in data set [14], in [19], in data set [21], in data set [22], in [25] and in [28] was greater than 50% in each case. The inhibition in data set [32], in data set [33] and in [35] was greater than 50% in each case. In addition, the inhibition result in data set [26], in data set [27] and in data set [31] was “inactive” each time. The result in data set [29] was Active.
